Drawing on ChEMBL document CHEMBL1159376, “Potential cancer chemopreventive constituents of the seeds of Dipteryx odorata (tonka bean)” (J Nat Prod, 2003), this text covers IC50, inhibition and Ratio for 5 compounds.

What is called IC50 is the point on the concentration scale where inhibition reaches its midpoint. Lower therefore signals higher potency.

A short description of assay [1]: Growth inhibition of mouse Hepa-1c1c7 cells. It is filed as functional, cell-based.
A short description of assay [2]: Inhibition of 7,12-dimethylbenz[a]anthracene-induced […] lesions in mouse mammary organ culture model at 10 ug/ml. It is filed as functional. The following applies: Mammary gland. The method in brief:
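Mouse mammary glands in organ culture with 7,12-dimethylbenz[a]anthracene-induced preneoplastic lesions. Samples were tested at 10 µg/mL, with sulforaphane at 1 µg/mL as positive control. The read-out was percent inhibition of lesion formation.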

Assay [3] can be described thus: Chemoprevention index, ratio of IC50 for mouse Hepa-1c1c7 cells to drug level required to double quinone reductase activity in mouse Hepa-1c1c7 cells. Type of assay: functional.
Another assay is described as follows: tissue or blood. The following applies: Mus musculus, Mammary gland, read-out: INH.

The compound `O=C(/C=C/c1ccc(O)cc1)c1ccc(O)cc1O` [ISOLIQUIRITIGENIN] returned a concentration for half-maximal inhibition (IC50) in assay [1] of 27.3 µM. This compound also came in with an inhibition at 10 µg/mL in assay [2] of 76%. Besides, the Ratio in assay [3] was 7.2.

As to `COc1cc(/C=C2\Oc3cc(O)ccc3C2=O)ccc1O`, the 50% inhibitory concentration (IC50) in assay [1] was determined as 34.6 µM. For the same compound, the inhibition at 10 µg/mL in assay [2] came out at 48.2%. Further, in assay [3], the Ratio stood at 5.4.

Regarding `COc1cc(C2Oc3c(OC)cc(/C=C/C=O)cc3C2CO)ccc1O` (racemic), in assay [1], half-maximal inhibition (IC50) required 48.5 µM. In assay [3], the Ratio was found to be 3.2.

The compound `O=C1/C(=C/c2ccc(O)c(O)c2)Oc2cc(O)ccc21` [SULFURETIN] yielded an IC50 in assay [1] of 78.5 µM. Besides, the inhibition at 10 µg/mL in assay [2] turned out to be 58.5%. Moreover, the Ratio in assay [3] came out at 3.8.

For the compound `C[S+]([O-])CCCCN=C=S` (centres undefined) [SULFORAPHANE], it took 27.3 µM to reach half-maximal inhibition in assay [1] (IC50). Further, the inhibition at 1 µg/mL in the assay “tissue or blood” came out at 83.7%. Also, the Ratio in assay [3] was found to be 7.2.
